Measurements: ChEMBL document CHEMBL4680257, “Discovery of novel NF-кB inhibitor based on scaffold hopping: 1,4,5,6,7,8-hexahydropyrido[4,3-d]pyrimidine” (Eur J Med Chem, 2020)
Calls of active or inactive are those of the source. The calls are words filed in the database; no cut-off is given here.

Columns and labels:
[1] = test system: SMMC-7721; experiment: Cytotoxicity against human SMMC-7721 cells assessed as reduction in cell viability incubated for 24 hrs by MTT assay; type: functional, cell-based; conditions: SMMC-7721, 24 h
In short: (§1)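 Cells kept at 37 °C in 5% CO₂. HepG2 grown in DMEM with 10% serum; HHL-5, LO2 and SMMC-7721 in 1640 medium with 10% serum. Seeded, grown 24 h, then exposed 24 h to 10, 5, 2.5, 1.25, 0.625 and 0.3125 µg/mL. MTT (5 mg/mL) added for 4 h at 37 °C; formazan dissolved in DMSO, OD read at 570 nm. IC50 averaged from three replicates.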

[2] = Cytotoxicity against human HHL-5 cells assessed as reduction in cell viability incubated for 24 hrs by MTT assay; type: cell-based; conditions: HHL-5, 24 h; in short: as §1
[3] = test system: L02; experiment: Cytotoxicity against human L02 cells assessed as reduction in cell viability incubated for 24 hrs by MTT assay; type: cell-based; conditions: L02, 24 h; in short: as §1
[4] = test system: RAW264.7; experiment: Cytotoxicity against mouse RAW264.7 cells assessed as reduction in cell viability at 5 uM incubated for 24 hrs by MTT assay; type: cell-based; conditions: raw264.7, 24 h
[5] = test system: RAW264.7; experiment: Antiinflammatory activity against mouse RAW264.7 cells assessed as LPS-induced TNF-alpha at 5 uM pretreated for 2 hrs followed by LPS stimulation and measured after 22 hrs by ELISA (reference value: 0 %); type: functional; conditions: time 24 hrs
[6] = test system: RAW264.7; experiment: Antiinflammatory activity against mouse RAW264.7 cells assessed as LPS-induced IL-6 at 5 uM pretreated for 2 hrs followed by LPS stimulation and measured after 22 hrs by ELISA relative to control (reference value: 0 %); type: functional; conditions: time 24 hrs
[7] = test system: HepG2; experiment: Induction of apoptosis in human HepG2 cells assessed as early apoptotic cells at 1 uM incubated for 24 hrs by annexin V-FITC and PI staining based flow cytometry analysis (reference value: 0.2 %); type: functional
In short: (§2)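 Cells seeded at 2×10^5 per well and treated 24 h with 1.0, 2.0 or 4.0 µM, or DMSO. Harvested, washed twice in cold PBS, resuspended at 1×10^5 cells/mL in buffer. Stained with Annexin V-FITC plus propidium iodide for 15 min at room temperature in the dark, then analysed by flow cytometry.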

[8] = test system: HepG2; experiment: Induction of apoptosis in human HepG2 cells assessed as necrotic cells at 1 uM incubated for 24 hrs by annexin V-FITC and PI staining based flow cytometry analysis (reference value: 0.8 %); type: functional; in short: as §2
[9] = test system: HepG2; experiment: Induction of apoptosis in human HepG2 cells assessed as viable cells at 4 uM incubated for 24 hrs by annexin V-FITC and PI staining based flow cytometry analysis (reference value: 94.2 %); type: functional; conditions: read-out: Activity; in short: as §2
[10] = test system: HepG2; experiment: Induction of apoptosis in human HepG2 cells assessed as early apoptotic cells at 4 uM incubated for 24 hrs by annexin V-FITC and PI staining based flow cytometry analysis (reference value: 0.2 %); type: functional; in short: as §2
[11] = test system: HepG2; experiment: Induction of apoptosis in human HepG2 cells assessed as late apoptotic cells at 4 uM incubated for 24 hrs by annexin V-FITC and PI staining based flow cytometry analysis (reference value: 4.8 %); type: functional; in short: as §2
[12] = test system: HepG2; experiment: Induction of apoptosis in human HepG2 cells assessed as necrotic cells at 4 uM incubated for 24 hrs by annexin V-FITC and PI staining based flow cytometry analysis (reference value: 0.8 %); type: functional; in short: as §2
[13] = test system: SMMC-7721; experiment: Induction of apoptosis in human SMMC-7721 cells assessed as viable cells at 1 uM incubated for 24 hrs by annexin V-FITC and PI staining based flow cytometry analysis (reference value: 93.3 %); type: functional; conditions: read-out: Activity; in short: as §2
[14] = test system: SMMC-7721; experiment: Induction of apoptosis in human SMMC-7721 cells assessed as early apoptotic cells at 1 uM incubated for 24 hrs by annexin V-FITC and PI staining based flow cytometry analysis (reference value: 0.3 %); type: functional; in short: as §2
[15] = test system: SMMC-7721; experiment: Induction of apoptosis in human SMMC-7721 cells assessed as late apoptotic cells at 1 uM incubated for 24 hrs by annexin V-FITC and PI staining based flow cytometry analysis (reference value: 5.4 %); type: functional; in short: as §2
[16] = test system: SMMC-7721; experiment: Induction of apoptosis in human SMMC-7721 cells assessed as necrotic cells at 1 uM incubated for 24 hrs by annexin V-FITC and PI staining based flow cytometry analysis (reference value: 1 %); type: functional; in short: as §2
[17] = test system: SMMC-7721; experiment: Induction of apoptosis in human SMMC-7721 cells assessed as early apoptotic cells at 4 uM incubated for 24 hrs by annexin V-FITC and PI staining based flow cytometry analysis (reference value: 0.3 %); type: functional; in short: as §2
[18] = test system: SMMC-7721; experiment: Induction of apoptosis in human SMMC-7721 cells assessed as late apoptotic cells at 4 uM incubated for 24 hrs by annexin V-FITC and PI staining based flow cytometry analysis (reference value: 5.4 %); type: functional; in short: as §2
[19] = test system: SMMC-7721; experiment: Induction of apoptosis in human SMMC-7721 cells assessed as necrotic cells at 4 uM incubated for 24 hrs by annexin V-FITC and PI staining based flow cytometry analysis (reference value: 1 %); type: functional; in short: as §2
[20] = test system: HepG2; experiment: Induction of apoptosis in human HepG2 cells incubated for 24 hrs by annexin V-FITC and PI staining based flow cytometry analysis; type: functional, cell-based; conditions: dose 1-4 µM; in short: as §2
[21] = test system: SMMC-7721; experiment: Induction of apoptosis in human SMMC-7721 cells incubated for 24 hrs by annexin V-FITC and PI staining based flow cytometry analysis; type: functional, cell-based; conditions: dose 1-4 µM; in short: as §2
[22] = test system: HepG2; experiment: Induction of apoptosis in human HepG2 cells assessed as increase in Caspase-3 expression incubated for 24 hrs by Western blot analysis; type: functional, cell-based; conditions: dose 1-4 µM
In short: (§3)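 HepG2 exposed to 1.0, 2.0 or 4.0 µM for 24 h. Lysates separated by electrophoresis and blotted onto nitrocellulose. Probed overnight at 4 °C with anti-Bcl-2, anti-BAX or anti-cleaved caspase-3, then 2 h at room temperature with anti-mouse/rabbit IgG. ECL detection, GAPDH as loading control; quantified from more than three separate experiments.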

[23] = test system: HepG2; experiment: Induction of apoptosis in human HepG2 cells assessed as decrease in Bcl-2 expression incubated for 24 hrs by Western blot analysis; type: functional, cell-based; conditions: dose 1-4 µM; in short: as §3
[24] = test system: RAW264.7; experiment: Inhibition of NF-kappaB in mouse RAW264.7 cells assessed as reduction in LPS-induced p65 phosphorylation incubated for 1 hr followed by LPS stimulation and measured after 30 mins by Western blot analysis; type: cell-based; conditions: dose 1-4 µM
In short: (§4)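 RAW264.7 incubated 1 h with compound (1.0, 2.0, 4.0 µM), then LPS 1.0 µg/mL for 30 min before extraction. Lysates blotted to nitrocellulose and probed overnight at 4 °C for total and phospho forms of p65, IκBα, Akt, ERK1/2, JNK and p38; secondary antibody 2 h at room temperature. ECL detection, normalized to GAPDH, mean ± SD of triplicate tests.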

[25] = test system: RAW264.7; experiment: Inhibition of NF-kappaB in mouse RAW264.7 cells assessed as reduction in LPS-induced p38 phosphorylation at 1 to 4 uM incubated for 1 hr followed by LPS stimulation and measured after 30 mins by Western blot analysis; type: cell-based; conditions: dose 1-4 µM; in short: as §4
[26] = test system: RAW264.7; experiment: Inhibition of NF-kappaB in mouse RAW264.7 cells assessed as reduction in LPS-induced p65 nuclear translocation at 4 uM pretreated with LPS for 15 mins followed by compound addition and measured after 2 hrs by DAPI staining based fluorescence microscopy; conditions: time 135.0 min

## Cl.NC1=NC(c2cccc(F)c2)C2=C(N1)/C(=C/c1cccc(F)c1)CN(S(=O)(=O)c1ccc(C(F)(F)F)cc1)C2 (stereo unspecified)
[1]
  IC50: 2.4 µM
[2]
  IC50: 28.8 µM
[3]
  IC50: 35.2 µM
[4]
  Activity: Non-Toxic
[5]
  inhibition at 5 µM: 88.5%
[6]
  inhibition at 5 µM: 86.8%
[7]
  Activity: 53.4%
[8]
  Activity: 0.8%
[9]
  viability at 4 µM: 30.6%
[10]
  Activity: 49.8%
[11]
  Activity: 18.5%
[12]
  Activity: 1.2%
[13]
  viability at 1 µM: 80.8%
[14]
  Activity: 3.2%
[15]
  Activity: 15.1%
[16]
  Activity: 0.7%
[17]
  Activity: 11.4%
[18]
  Activity: 9.2%
[19]
  Activity: 12.9%
[20]
  Activity: Dose-dependent effect
[21]
  Activity: Dose-dependent effect
[22]
  Activity: Dose-dependent effect
[23]
  Activity: Dose-dependent effect
[24]
  inhibition: Dose-dependent effect
[25]
  inhibition: Active
[26]
  inhibition: Active
